≈ marks a conversion by molar mass, not a printed value.
How the values were obtained:
[1] = fTmax in plasma of diabetic patient with chronic wound infection at […], iv loading dose followed by […], iv BID for 2 to 3 doses by microdialysis; type: ADME, organism-based; conditions: human
Outline: (§1)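 Steady-state plasma after IV 100 mg loading then 50 mg every 12 h (1-h infusions) in diabetic patients. Total HPLC plasma levels converted to free using a polynomial fitted to ultrafiltration-derived percent unbound versus plasma concentration (y = y0 + a/x + b/x² + c/x³). Free-drug profiles analysed noncompartmentally; Cmax by visual inspection.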

[2] = Terminal half life in wound interstitial fluid of diabetic patient with chronic wound infection at […], iv loading dose followed by […], iv BID for […] by microdialysis; type: ADME, organism-based; conditions: human
Outline: (§2)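 Subcutaneous microdialysis probes (30 mm membrane, 20 kDa cutoff) placed before dosing, one within 10 cm of wound margin and one in uninfected thigh of the same limb. Patients given IV 100 mg load then 50 mg q12h.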

[3] = Drug recovery in wound interstitial fluid of diabetic patient with chronic wound infection at […], iv loading dose followed by […], iv BID for 2 to 3 doses by microdialysis; type: ADME, organism-based; conditions: human, in vivo
Outline: (§3)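 In vivo recovery by retrodialysis for each catheter after the final sampling. Perfusate was lactated Ringer's containing 500 μg/ml drug, perfused for 1 h at 2 μl/min. Recovery = 100 − (100 × Cdialysate/Cperfusate), measured by HPLC.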

[4] = Ratio of AUC (0 to 24 hrs) in thigh interstitial fluid of diabetic patient with chronic wound infection to MIC for methicillin-resistant Staphylococcus aureus; type: functional, Thigh muscle
[5] = Drug penetration in wound interstitial fluid of diabetic patient with chronic wound infection at […], iv loading dose followed by […], iv BID for […] by microdialysis; type: ADME, organism-based; conditions: human, in vivo
Outline: (§4)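 Tissue penetration is interstitial AUC0-24 (wound or thigh, microdialysis, recovery-corrected) divided by free plasma AUC0-24 × 100. Free plasma values come from the protein-binding polynomial applied to total concentrations. Sampling over a 12-h steady-state interval after IV 100 mg load then 50 mg q12h. Sites were compared by t test or Mann-Whitney.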

[6] = AUC (0 to 24 hrs) in thigh interstitial fluid of diabetic patient with chronic wound infection at […], iv loading dose followed by […], iv BID for […] by microdialysis; type: ADME, organism-based; set-up: time < 24 hr, route intravenous; conditions: human; outline: as §2
[7] = Volume of distribution at steady state in plasma of diabetic patient with chronic wound infection at […], iv loading dose followed by […], iv BID for 2 to 3 doses by microdialysis; type: ADME, organism-based; conditions: human, read-out: Vdss
Outline: (§5)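 Eight adult diabetic patients; IV 100 mg loading dose over 1 h via peripheral vein, then 50 mg over 1 h every 12 h for 2–3 further doses. Heparinized venous blood from contralateral arm at 0–12 h over a steady-state interval; plasma stored −80°C; HPLC (linear 0.05–5 μg/ml). Noncompartmental analysis: Cmax by inspection, log-linear trapezoidal AUC0-24, t1/2 = 0.693/λz (≥3 terminal points), […].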

Plasma [8] = experiment: Clearance at steady state in plasma of diabetic patient with chronic wound infection at […], iv loading dose followed by […], iv BID for 2 to 3 doses by microdialysis; type: ADME, organism-based; conditions: human, in vivo; outline: as §5
[9] = Drug recovery in thigh interstitial fluid of diabetic patient with chronic wound infection at […], iv loading dose followed by […], iv BID for 2 to 3 doses by microdialysis; type: ADME, organism-based; conditions: human, in vivo; outline: as §3
[10] = Tmax in plasma of diabetic patient with chronic wound infection at […], iv loading dose followed by […], iv BID for 2 to 3 doses by microdialysis; type: ADME, organism-based; conditions: human; outline: as §5
[11] = Ratio of fAUC (0 to 24 hrs) in plasma of diabetic patient with chronic wound infection to MIC for methicillin-resistant Staphylococcus aureus; type: functional
Outline: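 Same patients and IV regimen (100 mg load, then 50 mg q12h). Total plasma levels measured by HPLC over the 12-h steady-state interval were converted to free drug using a polynomial fit of ultrafiltration protein binding, measured in triplicate at 1, 6 and 12 h.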

[12] = Cmax in plasma of diabetic patient with chronic wound infection at […], iv loading dose followed by […], iv BID for 2 to 3 doses by microdialysis; type: ADME, organism-based; set-up: route intravenous; conditions: human; outline: as §5
[13] = Terminal half life in plasma of diabetic patient with chronic wound infection at […], iv loading dose followed by […], iv BID for 2 to 3 doses by microdialysis; type: ADME, organism-based; conditions: human; outline: as §5
[14] = Cmax in wound interstitial fluid of diabetic patient with chronic wound infection at […], iv loading dose followed by […], iv BID for […] by microdialysis; type: ADME, organism-based; set-up: route intravenous; conditions: human; outline: as §2
[15] = Terminal half life in thigh interstitial fluid of diabetic patient with chronic wound infection at […], iv loading dose followed by […], iv BID for […] by microdialysis; type: ADME, organism-based; conditions: human; outline: as §2
Plasma [16] = experiment: AUC (0 to 24 hrs) in plasma of diabetic patient with chronic wound infection at […], iv loading dose followed by […], iv BID for 2 to 3 doses by microdialysis; type: ADME, organism-based; set-up: time < 24 hr, route intravenous; conditions: human, in vivo; outline: as §5
[17] = fAUC (0 to 24 hrs) to MIC for Staphylococcus aureus infected in thigh of ICR mouse; type: functional, Thigh muscle
[18] = Tmax in thigh interstitial fluid of diabetic patient with chronic wound infection at […], iv loading dose followed by […], iv BID for […] by microdialysis; type: ADME, organism-based; conditions: human; outline: as §2
[19] = Ratio of AUC (0 to 24 hrs) in plasma diabetic patient with chronic wound infection to MIC for methicillin-resistant Staphylococcus aureus; type: functional
Outline: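 Eight adult diabetic patients; tigecycline 100 mg IV over 1 h, then 50 mg over 1 h every 12 h for 2–3 more doses. Venous plasma was sampled over the 12-h steady-state interval and total drug measured by HPLC.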

Plasma [20] = experiment: fCmax in plasma of diabetic patient with chronic wound infection at […], iv loading dose followed by […], iv BID for 2 to 3 doses by microdialysis; type: ADME, organism-based; conditions: human, in vivo; outline: as §1
[21] = Cmax in thigh interstitial fluid of diabetic patient with chronic wound infection at […], iv loading dose followed by […], iv BID for […] by microdialysis; type: ADME, organism-based; set-up: route intravenous; conditions: human; outline: as §2
Staphylococcus aureus = experiment: Antimicrobial activity against methicillin-resistant Staphylococcus aureus by CLSI method; type: functional
[22] = Tmax in wound interstitial fluid of diabetic patient with chronic wound infection at […], iv loading dose followed by […], iv BID for […] by microdialysis; type: ADME, organism-based; conditions: human; outline: as §2
[23] = Drug penetration in blister fluid of healthy human at […], iv loading dose followed by […], iv BID for 2 to 3 doses by microdialysis; type: ADME, organism-based; conditions: in vivo
[24] = AUC (0 to 24 hrs) in wound interstitial fluid of diabetic patient with chronic wound infection at […], iv loading dose followed by […], iv BID for […] by microdialysis; type: ADME, organism-based; set-up: time < 24 hr, route intravenous; conditions: human; outline: as §2
[25] = Drug penetration in thigh interstitial fluid of diabetic patient with chronic wound infection at […], iv BID for […] by microdialysis; type: ADME, organism-based; conditions: human, in vivo; outline: as §4
[26] = Ratio of AUC (0 to 24 hrs) in patient with complicated skin and skin structure infections to MIC for Staphylococcus aureus; type: functional

SMILES: CN(C)c1cc(NC(=O)CNC(C)(C)C)c(O)c2c1C[C@H]1C[C@H]3[C@H](N(C)C)C(O)=C(C(N)=O)C(=O)[C@@]3(O)C(O)=C1C2=O [TIGECYCLINE]
- Tmax [1]: 1.13 h
- half-life [2]: 24.9 h
- Activity [3]: 57.03%
- RatioAUC/MIC [4]: 21
- Drug uptake [5]: 100%
- AUC at 24 h [6]: 2520 ng·h/mL
- Vd [7]: 3.95 L/kg
- CLss (Plasma [8]): 4.67 mL/min/kg
- Activity [9]: 53.48%
- Tmax [10]: 1.13 h
- RatioAUC/MIC [11]: 22.1
- Cmax [12]: 420 ng/mL
- half-life [13]: 9.73 h
- Cmax [14]: 160 ng/mL
- half-life [15]: 16 h
- AUC (Plasma [16]): 3990 ng·h/mL
- fAUC/MIC [17]: 5.7
- Tmax [18]: 3.38 h
- RatioAUC/MIC [19]: 33.25
- Cmax_unbound (Plasma [20]): 160 ng/mL
- Cmax [21]: 180 ng/mL
- MIC90 (Staphylococcus aureus): 0.12 µg/mL (≈ 0.205 µM)
- Tmax [22]: 4.38 h
- Drug uptake [23]: 74%
- AUC at 24 h [24]: 2600 ng·h/mL
- Drug uptake [25]: 98.94%
- RatioAUC/MIC [26]: 17.9
